Activity calls are given as the source filed them. The rule behind the calls is not given here.
Experiments:
[1] = Effect on growth of Lactobacillus crispatus at 20 ug/ml after 24 hrs
Outline: (§1)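 L. crispatus grown in Todd-Hewitt broth flasks at 37°C with shaking, with or without nonformulated GML at 20, 50 or 100 µg/ml. The starting inoculum was 3.0 x 10^6/ml. Samples were taken over 24 h for CFU plate counts.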

Haemophilus = assay: Bactericidal activity against Haemophilus at >=20 ug/ml; format: functional, organism-based
Staphylococcus aureus [2] = assay: Growth inhibition of Staphylococcus aureus MN8 using 5% compound-formulated gel after 24 hrs; format: functional, organism-based
Outline: (§2)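 Agar disk test: paper disks carrying 30 µl of 5% GML in K-Y warming gel were placed on Todd-Hewitt agar lawns of about 10^6 L. crispatus or S. aureus MN8. Plates were incubated overnight at 37°C in 7% CO2 and scored for visible growth inhibition around the disks. Done in quadruplicate.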

[3] = test system: Human immunodeficiency virus 1; assay: Antiviral activity against HIV1 infected in human T cells assessed as inhibition of viral infection at 100 ug/mL; format: functional, organism-based; conditions: T-cell
[4] = Effect on growth of Lactobacillus crispatus using 5% compound-formulated gel after 24 hrs; outline: as §2
Gardnerella = assay: Bactericidal activity against Gardnerella at >=20 ug/ml; format: functional
Lactobacillus crispatus [5] = assay: Suppression of cell viability loss of Lactobacillus crispatus in stationary phase culture at 100 ug/ml after 48 hrs
Rhesus monkey [6] = assay: Toxicity in rhesus monkey assessed as induction of vaginal inflammation administered twice daily dose of 5% compound-formulated gel for first 8 weeks followed by 3-weeks rest period and subsequent once daily dose for […] measured 6 months post dose by extensive colposcopy; format: organism-based, Macaca mulatta; conditions: in vivo, topical_or_ocular, 4383 h
Lactobacillus crispatus [7] = assay: Suppression of cell viability loss of Lactobacillus crispatus in stationary phase culture at 100 ug/ml after 48 hrs; format: functional
Outline: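 Stationary-phase L. crispatus broth cultures were incubated a further 48 h at 37°C without GML or with GML at 100 µg/ml. Viable counts were then determined by plating.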

Staphylococcus aureus [8] = assay: Inhibition of Staphylococcus aureus MN8 infection induced IL-8 production in human HVEC assessed as at 100 ug/ml by enzyme-linked immunosorbent assay; format: functional, organism-based
Outline: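 Human vaginal epithelial cells in keratinocyte serum-free medium without antibiotics were seeded 2–3 days beforehand in 96-well plates. S. aureus MN8 was grown overnight in Todd-Hewitt broth, washed and resuspended in PBS at pH 7.2. Cells received 10^6–10^8 CFU in triplicate, with or without GML at 100 µg/ml, for 6 h. IL-8 was measured by ELISA.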

Helicobacter = assay: Bactericidal activity against Helicobacter at >=20 ug/ml; format: functional
Staphylococcus = assay: Effect on growth of vaginal coagulase negative staphylococci flora in rhesus monkey administered twice daily dose of 5% compound-formulated gel for first 8 weeks followed by 3-weeks rest period and subsequent once daily dose for […] measured 6 months post dose; format: functional, organism-based
Outline: (§3)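 Rhesus macaques (9 on GML, 3 on vehicle per time point) received 1 ml intravaginal gel containing 50 mg GML in K-Y warming gel, or vehicle gel, by needleless syringe. Dosing was twice daily for 8 weeks, then 3 weeks of rest, then once daily for 11 weeks. Vaginal swabs were taken 1 h post-dose, held at 4°C, serially diluted in Todd-Hewitt broth and plated on chocolate agar at 37°C in 7% CO2.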

Rhesus monkey [9] = assay: Toxicity in rhesus monkey assessed as induction of vaginal mucosal lesions administered twice daily dose of 5% compound-formulated gel for first 8 weeks followed by 3-weeks rest period and subsequent once daily dose for […] measured 6 months post dose by extensive colposcopy; format: organism-based, Macaca mulatta; conditions: in vivo, topical_or_ocular, 4383 h
[10] = Effect on lactic acid production in Lactobacillus crispatus at 50 ug/ml after 8 to 24 hrs; format: ADME
Outline: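 Todd-Hewitt broth cultures of L. crispatus were started at 3.0 x 10^6/ml with or without nonformulated GML at 50 µg/ml and incubated at 37°C with shaking. Culture pH was measured on samples removed at set times as an acid-production read-out.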

[11] = Effect on growth of Lactobacillus crispatus at 50 ug/ml after 24 hrs; outline: as §1
[12] = Effect on growth of vaginal Lactobacillus flora in rhesus monkey administered twice daily dose of 5% compound-formulated gel for first 8 weeks followed by 3-weeks rest period and subsequent once daily dose for […] measured 6 months post dose; conditions: in vivo, topical_or_ocular, 4383 h; outline: as §3

**Q.** For `CCCCCCCCCCCC(=O)OCC(O)CO` (stereo unspecified) [GLYCEROL MONOLAURATE], which Activity [1] is on record?
**A.** Non-toxic

**Q.** And the inhibition (Haemophilus)?
**A.** Active

**Q.** And the “growth inhibition (GI)” value (Staphylococcus aureus [2])?
**A.** Active

**Q.** And the inhibition [3]?
**A.** Active

**Q.** And the Activity [4]?
**A.** Non-toxic

**Q.** And the inhibition (Gardnerella)?
**A.** Active

**Q.** And the Activity (Lactobacillus crispatus [5])?
**A.** Active

**Q.** And the Activity (Rhesus monkey [6])?
**A.** Non-toxic

**Q.** And the Activity (Lactobacillus crispatus [7])?
**A.** Active

**Q.** And the inhibition (Staphylococcus aureus [8])?
**A.** Active

**Q.** What about the inhibition (Helicobacter) of the same compound?
**A.** Active

**Q.** What about the Activity (Staphylococcus) of the same compound?
**A.** Non-toxic

**Q.** What about the Activity (Rhesus monkey [9]) of the same compound?
**A.** Non-toxic

**Q.** What about the Activity [10] of the same compound?
**A.** Non-toxic

**Q.** And the Activity [11]?
**A.** Non-toxic

**Q.** And the Activity [12]?
**A.** Non-toxic

— ChEMBL document CHEMBL1687717 (Antimicrob Agents Chemother, 2008)
